Reference: ChEMBL document CHEMBL1130427, “Phenylimidazolidin-2-one derivatives as selective 5-HT3 receptor antagonists and refinement of the pharmacophore model for 5-HT3 receptor binding” (J Med Chem, 1997)
Calls of active or inactive are those of the source.

Assays:
[1] = molecular target: T1, Serotonin 3 (5-HT3) receptor (Rattus norvegicus) (UniProt P35563+Q9JJ16); experiment: Inhibition of the Bezold Jarisch reflex evoked by 30 ug/Kg of 5-HT; Weak activity.; assay type: functional
[2] = molecular target: T1, Serotonin 3 (5-HT3) receptor (Rattus norvegicus); experiment: Antagonist activity ([…]) for the Bezold Jarisch reflex evoked by 30 ug/Kg of 5-HT in ethylurethane anesthetized rats (i.v.); assay type: functional
[3] = molecular target: T2, Serotonin 3 (5-HT3) receptor (Rattus norvegicus, UniProt P35563+Q9JJ16); experiment: In vitro affinity for 5-hydroxytryptamine 3 (5-HT3) receptor by displacement of [3H]BRL-43694 from rat entorhinal cortex
T2 sequence (P35563 whole entry): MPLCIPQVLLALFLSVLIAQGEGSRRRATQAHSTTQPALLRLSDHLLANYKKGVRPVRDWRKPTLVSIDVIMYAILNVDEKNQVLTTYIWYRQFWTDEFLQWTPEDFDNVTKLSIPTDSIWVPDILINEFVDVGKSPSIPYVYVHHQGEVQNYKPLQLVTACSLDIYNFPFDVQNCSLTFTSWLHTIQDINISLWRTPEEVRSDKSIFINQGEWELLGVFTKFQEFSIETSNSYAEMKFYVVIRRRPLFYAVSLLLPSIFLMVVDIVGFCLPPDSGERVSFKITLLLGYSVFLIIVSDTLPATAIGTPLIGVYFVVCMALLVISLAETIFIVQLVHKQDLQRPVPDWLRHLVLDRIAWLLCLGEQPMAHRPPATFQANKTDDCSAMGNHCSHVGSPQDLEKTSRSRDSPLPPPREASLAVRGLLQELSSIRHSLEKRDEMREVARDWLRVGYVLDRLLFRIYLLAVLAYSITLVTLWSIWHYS
T2 sequence (Q9JJ16 whole entry): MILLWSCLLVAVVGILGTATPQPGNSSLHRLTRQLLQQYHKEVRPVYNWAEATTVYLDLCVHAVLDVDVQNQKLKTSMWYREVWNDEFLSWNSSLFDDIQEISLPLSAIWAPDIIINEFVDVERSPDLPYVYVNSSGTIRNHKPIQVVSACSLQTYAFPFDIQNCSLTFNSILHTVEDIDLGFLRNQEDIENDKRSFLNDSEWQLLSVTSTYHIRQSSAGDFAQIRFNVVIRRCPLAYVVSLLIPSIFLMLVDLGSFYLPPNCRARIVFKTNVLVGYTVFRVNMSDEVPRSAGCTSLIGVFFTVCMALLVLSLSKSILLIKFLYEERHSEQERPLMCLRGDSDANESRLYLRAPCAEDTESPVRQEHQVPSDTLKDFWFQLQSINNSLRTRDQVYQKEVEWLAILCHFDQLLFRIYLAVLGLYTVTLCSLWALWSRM
Summary of the method: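 Each displacement curve has 10 concentrations in triplicate; Ki averaged from at least three curves (±SEM) using the Ligand program.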

[4] = molecular target: T1, Serotonin 3 (5-HT3) receptor (Rattus norvegicus); experiment: (§1) Inhibition of the Bezold Jarisch reflex evoked by 30 ug/Kg of 5-HT.; assay type: functional
Summary of the method: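 Rats anesthetized with ethylurethane, 1.25 g/kg ip. Bezold–Jarisch reflex evoked by 5-HT 30 μg/kg iv. The rapid, transient fall in heart rate was quantified without and with antagonist.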

Rattus norvegicus = experiment: Antagonist activity (100 ug/kg) for the Bezold Jarisch reflex evoked by 30(ug/Kg) of 5-HT receptor in ethylurethane anesthetized rats i.v.; assay type: functional
[5] = molecular target: T1, Serotonin 3 (5-HT3) receptor (Rattus norvegicus); experiment: as §1; assay type: functional; remark: listed apart in the source
[6] = molecular target: T3, 5-hydroxytryptamine receptor 3A (Rattus norvegicus) (UniProt P35563); experiment: Antagonist activity (100 ug/kg) for the Bezold Jarisch reflex evoked by 30 (ug/Kg) of 5-hydroxytryptamine 3 receptor in ethylurethane anesthetized rats i.v.; assay type: functional
T3 sequence (whole entry): T2 sequence (P35563 whole entry)

CN1C2CCCC1CC(N1CCN(c3cccc(Cl)c3)C1=O)C2 (stereo in doubt; 37) [listing 1 of 2 here]
ID50 [1]: Partially active
inhibition [2]: 15%

O=C1N(Cc2c[nH]cn2)CCN1c1ccccc1
Ki [3]: 4 nM
ID50 [1]: Partially active
inhibition [2]: 56%

CN1C2CCCC1CC(N1CCN(c3cccc(Cl)c3)C1=O)C2 (stereo in doubt; 37) [listing 2 of 2 here]
Ki [3]: 250 nM

Cc1c(CN2CCN(c3ccccc3)C2=O)ncn1C
Ki [3]: 8.5 nM
ID50 [4]: 0.0285 mg/kg
inhibition [2]: 77%

COc1cccc(N2CCN(C3CN4CCC3CC4)C2=O)c1 (centres undefined)
Ki [3]: 6 nM
Inhibition (Rattus norvegicus): 37%
ID50 [1]: Partially active

Cc1nccn1CC1CCc2c(c3ccccc3n2C)C1=O (centres undefined)
ID50 [4]: 0.00225 mg/kg

CN1C2CCC1CC(N1CCN(c3cccc(Cl)c3)C1=O)C2 (stereo in doubt; 33) [listing 1 of 2 here]
Ki [3]: 25 nM

CSc1cccc(N2CCN(Cc3nc[nH]c3C)C2=O)c1
Ki [3]: 1.6 nM
ID50 [4]: 0.0286 mg/kg
inhibition [2]: 88%

O=C1N(c2cccc(Br)c2)CCN1C1CN2CCC1CC2 (centres undefined)
Ki [3]: 3 nM
ID50 [1]: Partially active
inhibition [2]: 77.7%

Cc1[nH]c[n+](C)c1CN1CCN(c2ccccc2)C1=O
Ki [3]: 55 nM
ID50 [1]: Partially active
inhibition [2]: 45%

Cc1[nH]cnc1CN1CCN(c2cccc(Cl)c2)C1=O
Ki [3]: 0.5 nM
ID50 [4]: 0.00526 mg/kg
inhibition [2]: 87%

CN1C2CCCC1CC(N1CCN(c3cccc(Cl)c3)C1=O)C2 (stereo in doubt; 38) [listing 1 of 2 here]
ID50 [1]: Partially active
inhibition [2]: 21%

N#Cc1cccc(N2CCN(C3CN4CCC3CC4)C2=O)c1 (centres undefined)
Ki [3]: 30 nM
ID50 [1]: Partially active
inhibition [2]: 43%

Cc1[nH]cnc1CN1CCN(c2cc(Cl)cc(Cl)c2)C1=O
Ki [3]: 0.038 nM
ID50 [4]: 0.0022 mg/kg
inhibition [2]: 93%

O=C1N(c2cc(Cl)cc(Cl)c2)CCN1C1CN2CCC1CC2 (centres undefined)
Ki [3]: 1 nM
ID50 [4]: 0.0206 mg/kg
inhibition [2]: 76%

CN1C2CCC1CC(NC(=O)N1CC(C)(C)c3ccccc31)C2 (centres undefined)
Ki [3]: 0.26 nM
ID50 [4]: 0.00089 mg/kg
inhibition [2]: 90.5%

CC[n+]1c[nH]c(C)c1CN1CCN(c2ccccc2)C1=O
Ki [3]: 67 nM
ID50 [1]: Partially active
inhibition [2]: 38%

Cc1[nH]cnc1CN1CCN(c2ccccc2)C1=O
Ki [3]: 3.4 nM
ID50 [4]: 0.0039 mg/kg
inhibition [2]: 95%

CN1C2CCCC1CC(N1CCN(c3ccccc3)C1=O)C2 (centres undefined)
Ki [3]: 190 nM
ID50 [1]: Partially active
inhibition [2]: 22%

CCn1cnc(CN2CCN(c3ccccc3)C2=O)c1C
Ki [3]: 85 nM
ID50 [1]: Partially active
inhibition [2]: 21%

Cc1cccc(N2CCN(Cc3nc[nH]c3C)C2=O)c1
Ki [3]: 0.93 nM
ID50 [4]: 0.0031 mg/kg
inhibition [2]: 86%

CN1C2CCC1CC(N1CCN(c3cccc(Cl)c3)C1=O)C2 (stereo in doubt; 33) [listing 2 of 2 here]
ID50 [1]: Partially active
inhibition [2]: 27%

CN1C2CCCC1CC(N1CCN(c3cccc(Cl)c3)C1=O)C2 (stereo in doubt; 38) [listing 2 of 2 here]
Ki [3]: 360 nM

CN1C2CCC1CC(N1CCN(c3ccccc3)C1=O)C2 (centres undefined)
Ki [3]: 12 nM
ID50 [1]: Partially active
inhibition [2]: 56%

Cc1[nH]cnc1CN1CCN(c2cccc(C#N)c2)C1=O
Ki [3]: 2.7 nM
ID50 [4]: 0.0322 mg/kg
inhibition [2]: 88%

CN1C2CCC1CC(N1CCN(c3cccc(Cl)c3)C1=O)C2 (stereo in doubt; 34) [listing 1 of 2 here]
ID50 [1]: Partially active
inhibition [2]: 0%

Cc1[nH]cnc1CN1CCN(c2cccc([N+](=O)[O-])c2)C1=O
ID50 [4]: 0.054 mg/kg
inhibition [2]: 95%

O=C1N(c2cccc([N+](=O)[O-])c2)CCN1C1CN2CCC1CC2 (centres undefined)
Ki [3]: 10 nM
ID50 [1]: Partially active
inhibition [2]: 5%

Cc1cccc(N2CCN(C3CN4CCC3CC4)C2=O)c1 (centres undefined)
Ki [3]: 4 nM
ID50 [5]: 0.0376 mg/kg
inhibition [2]: 75%

O=C1N(c2ccc(Cl)cc2)CCN1C1CN2CCC1CC2 (centres undefined)
Ki [3]: 210 nM
ID50 [1]: Partially active
inhibition [6]: 8%

Cc1[nH]cnc1CN1CCN(c2cccc(F)c2)C1=O
Ki [3]: 3.7 nM
ID50 [4]: 0.0176 mg/kg
inhibition [2]: 84%

COc1ccc(Cl)cc1N1CCN(C2CC3CCC(C2)N3C)C1=O (centres undefined)
Ki [3]: 400 nM
ID50 [1]: Partially active
inhibition [2]: 22%

Cc1[nH]cnc1CN1CCN(c2ccc(Cl)cc2)C1=O
Ki [3]: 19 nM
ID50 [1]: Partially active
inhibition [2]: 29%

COc1ccc(Cl)cc1N1CCN(C2CN3CCC2CC3)C1=O (centres undefined)
Ki [3]: 40 nM
ID50 [1]: Partially active
inhibition [2]: 11%

COc1ccc(Cl)cc1N1CCN(C2CC3CCCC(C2)N3C)C1=O (centres undefined)
Ki [3]: > 10000 nM
ID50 [1]: Partially active
inhibition [2]: 5%

CN1[C@@H]2CC[C@H]1C[C@@H](OC(=O)c1c[nH]c3ccccc13)C2
ID50 [4]: 0.001 mg/kg

O=C1N(c2cccc(C(F)(F)F)c2)CCN1C1CN2CCC1CC2 (centres undefined)
Ki [3]: 98 nM
ID50 [1]: Partially active
inhibition [2]: 14%

CSc1cccc(N2CCN(C3CN4CCC3CC4)C2=O)c1 (centres undefined)
Ki [3]: 6 nM
ID50 [1]: Partially active
inhibition [2]: 28%

Cc1[nH]cnc1CN1CCN(c2ccccc2Cl)C1=O
Ki [3]: 290 nM
ID50 [1]: Partially active
inhibition [2]: 5%

Cc1cc(C)cc(N2CCN(Cc3nc[nH]c3C)C2=O)c1
Ki [3]: 0.42 nM
ID50 [4]: 0.0034 mg/kg
inhibition [2]: 86%

CN1C2CCCC1CC(NC(=O)c1nn(C)c3ccccc13)C2 (centres undefined)
ID50 [4]: 0.00088 mg/kg
inhibition [2]: 95%

O=C1N(c2cccc(Cl)c2)CCN1C1CN2CCC1CC2 (centres undefined)
Ki [3]: 2 nM
ID50 [5]: 0.0799 mg/kg
Inhibition (Rattus norvegicus): 60%

O=C1N(c2ccccc2)CCN1C1CN2CCC1CC2 (centres undefined)
Ki [3]: 8 nM
ID50 [4]: 0.0671 mg/kg
inhibition [2]: 71%

Cc1nc[nH]c1CN1CCN(c2cccc([N+](=O)[O-])c2)C1=O
Ki [3]: 6.6 nM

Cc1[nH]cnc1CN1CCN(c2cccc(C(F)(F)F)c2)C1=O
Ki [3]: 9.7 nM
ID50 [1]: Partially active
inhibition [2]: 39%

Cc1[nH]cnc1CN1CCN(c2cccc(Br)c2)C1=O
Ki [3]: 0.62 nM
ID50 [4]: 0.0065 mg/kg
inhibition [2]: 89%

CN1C2CCC1CC(N1CCN(c3cccc(Cl)c3)C1=O)C2 (stereo in doubt; 34) [listing 2 of 2 here]
Ki [3]: > 10000 nM

COc1cccc(N2CCN(Cc3nc[nH]c3C)C2=O)c1
Ki [3]: 3.6 nM
ID50 [4]: 0.0154 mg/kg
inhibition [2]: 92%
